A word on the pIC50: it is the IC50 on a negative log10 scale, so that one unit is a factor of ten.

The source of these data is article PMC6976987 (Molecular Genetics and Metabolism Reports, 2020).

The structures appear in SMILES notation. pIC50: −log10 of the molar value.

The nature of data set [1]: Safety assessments. Type of data set: in vivo, human. The procedure, abridged:
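Open-label study in healthy adults. Safety was monitored after a single dose (Day 1), during multiple doses alone (Days 2–8), and during co-dosing (Days 9–15 with the CYP3A/P-gp inhibitor; Days 9–18 with the CYP2D6 inhibitor). Measures: treatment-emergent AEs, clinical labs, vital signs, physical exams, 12-lead ECG, 12 h continuous telemetry. An AE counted as treatment-related if possibly, probably or definitely related to study drug.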

In data set [2] the test system is glucosylceramide synthase. To be noted: read-out: in vitro IC50; inhibitor of glucosylceramide synthase; cited from earlier work.
Setting [3] is: concomitant dosing of eliglustat with ketoconazole, Days 9 to 15, N = 33.
Where [4] appears, read: ketoconazole study (N = 36), whole study.
Where [5] appears, read: multiple-dose eliglustat period, Days 2 to 8, N = 34.

Regarding `CCCCCCCC(=O)N[C@H](CN1CCCC1)[C@H](O)c1ccc2c(c1)OCCO2` [eliglustat], the tolerability entry in data set [1] (administered alone and with ketoconazole) is recorded as “well tolerated”. In addition, the “subjects with dysmenorrhea of moderate intensity” value in data set [1] (concomitant dosing of eliglustat with ketoconazole) was determined as 3.0%. For the same compound, in data set [1] (setting [3]), the “number of AEs” value was determined as 33 AEs and the “subjects with AEs” value stood at 48.5%. Moreover, the “subjects reporting AEs related to eliglustat” value in data set [1] (concomitant dosing with ketoconazole, N = 33) was determined as 36.4%. Moreover, the “subjects reporting AEs possibly related to both eliglustat and ketoconazole” value in data set [1] (concomitant dosing, N = 33) is 33.3%. The “subjects reporting treatment-related AEs” value in data set [1] (following a single dose of eliglustat, Day 1, N = 36) worked out at 5.6%. Moreover, the QTcF interval prolongation result in data set [1] (ketoconazole study) is reported as “no clinically significant prolongations of QTcF interval”. For the same compound, in data set [1] (setting [4]), the “Any adverse event (AE), number of events” value was 58 N; the “Any adverse event (AE), number of subjects” value is listed as 20 (55.6%) N (%); the “Any treatment-related AE, number of events” value is 45 N; the “Any treatment-related AE, number of subjects” value is 15 (41.7%) N (%). In addition, in data set [1] (setting [4]), the “Discontinuations due to AE, number of events” value worked out at 0 N; the “Discontinuations due to AE, number of subjects” value is on record as 0 (0.0%) N (%); the “Serious AEs, number of events” value came out at 0 N; the “Serious AEs, number of subjects” value was 0 (0.0%) N (%). Moreover, in data set [1] (setting [4]), the “Severe AEs, number of events” value is given as 0 N and the “Severe AEs, number of subjects” value was 0 (0.0%) N (%). Moreover, the “subjects with dysmenorrhea of moderate intensity” value in data set [1] (multiple-dose eliglustat) turned out to be 2.9%. Moreover, in data set [1] (setting [5]), the “number of AEs” value turned out to be 21 AEs and the “subjects with AEs” value is on record as 32.4%. In addition, the “subjects reporting treatment-related AEs” value in data set [1] (multiple-dose eliglustat, N = 34) came out at 23.5%. Further, the “subjects with headache of moderate intensity” value in data set [1] (multiple-dose eliglustat, possibly related to eliglustat, unlikely related to ketoconazole) came out at 2.9%. The pIC50 in data set [2] is 7.62.
